Experimental data: ChEMBL document CHEMBL1177674, “2-acylamino-4,6-diphenylpyridine derivatives as novel GPR54 antagonists with good brain exposure and in vivo efficacy for plasma LH level in male rats” (Bioorg Med Chem, 2010)

Assays:
Caco-2 = assay: Ratio of permeability from basolateral to apical side to apical to basolateral side of human Caco-2 cells; format: ADME, cell-based
Method in brief: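 Caco-2 monolayers were grown to confluence on collagen-coated polycarbonate Transwell membranes. Assay buffer was HBSS with 10 mmol/L HEPES, 15 mmol/L glucose and 1% BSA, pH 7.3–7.5. Compound was dosed apically or basolaterally at 37 °C, 5% CO2. Receivers were sampled at 1 and 2 h and donors at 2 h, in duplicate. A cell-free membrane corrected for nonspecific binding. The B-to-A/A-to-B ratio was derived.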

[1] = Lipophilicity, log D at pH 7.4; format: physicochemical; conditions: buffer
KiSS-1 receptor [2] = target: T1, KiSS-1 receptor (Homo sapiens, UniProt Q969F8); assay: Displacement of [125I]metastin from human GPR54 receptor expressed in CHO cells; format: cell-based
T1 sequence (Q969F8 whole entry): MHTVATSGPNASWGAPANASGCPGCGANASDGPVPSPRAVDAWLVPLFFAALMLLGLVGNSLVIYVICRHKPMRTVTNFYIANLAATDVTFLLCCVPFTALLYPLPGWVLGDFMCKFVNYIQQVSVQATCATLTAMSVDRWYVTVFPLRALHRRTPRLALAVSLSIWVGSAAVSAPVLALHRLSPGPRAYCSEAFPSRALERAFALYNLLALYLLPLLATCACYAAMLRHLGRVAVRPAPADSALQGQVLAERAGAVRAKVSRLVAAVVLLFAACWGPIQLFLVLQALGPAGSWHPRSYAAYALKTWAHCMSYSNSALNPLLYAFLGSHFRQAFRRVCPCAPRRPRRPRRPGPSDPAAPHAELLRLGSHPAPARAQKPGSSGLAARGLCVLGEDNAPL
Method in brief: (§1)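 Membranes came from CHO cells stably expressing human or rat GPR54. They were incubated with 135 pM 125I-metastin (40–54) plus compound for 60 min at 25 °C, in Tris binding buffer pH 7.4 with protease inhibitors and 1 mg/ml BSA. Samples were filtered through PEI-pretreated GF/C filters, buffer-washed, and the bound radioactivity was counted.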

KiSS-1 receptor [3] = target: KiSS-1 receptor (Rattus norvegicus, UniProt Q924U1); assay: Displacement of [125I]metastin from rat GPR54 receptor expressed in CHO cells; format: cell-based; method in brief: as §1
KiSS-1 receptor (Rattus norvegicus, UniProt Q924U1), sequence (Q924U1 whole entry): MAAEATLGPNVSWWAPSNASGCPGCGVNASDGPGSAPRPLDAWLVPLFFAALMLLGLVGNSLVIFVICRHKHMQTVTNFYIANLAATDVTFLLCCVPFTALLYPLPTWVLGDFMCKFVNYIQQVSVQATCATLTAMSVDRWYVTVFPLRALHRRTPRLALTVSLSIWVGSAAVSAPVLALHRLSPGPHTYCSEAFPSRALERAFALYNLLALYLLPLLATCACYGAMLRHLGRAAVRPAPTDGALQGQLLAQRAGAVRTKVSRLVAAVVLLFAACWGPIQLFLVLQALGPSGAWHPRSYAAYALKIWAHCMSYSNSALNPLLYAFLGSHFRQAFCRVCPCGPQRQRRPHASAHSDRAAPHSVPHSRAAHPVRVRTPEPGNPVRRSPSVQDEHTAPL

KiSS-1 receptor [4] = target: T1, KiSS-1 receptor; assay: Antagonist activity at human GPR54 receptor assessed as inhibition of metastin-induced calcium mobilization; format: functional
Method in brief: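 Cells in MEM with 10% dFBS, penicillin and streptomycin, plated at 30,000 cells/well and cultured overnight. Loaded 60 min at 37 °C in Hepes-buffered saline (pH 7.4) containing 0.1% BSA, Fluo-3AM, 1.25 mM probenecid and 0.04% Pluronic F-127. Washed at 37 °C in the same buffer with BSA and probenecid. Ca²⁺ mobilization read on FLIPR.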

Rattus norvegicus = assay: Decrease in leutinizing hormone level in castrated Wistar rat plasma at 0.22 mg/kg, iv for 5 times with 10 mins interval measured after 60 mins postdose by radioimmunoassay; format: functional; set-up: scale not given: the % may be the effect or the level left
Method in brief: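 Male Wistar rats, 11 weeks old, were castrated 7 days before testing. Compound was suspended at […] in 20% DMSO-40% PEG400. It was given at 0.22 mg/kg (0.8 ml/kg) via jugular catheter five times at 10 min intervals, for 1.1 mg/kg total. Vehicle served as control; n = 8 per group. Blood was drawn before dosing and at 25–180 min, then aprotinin–EDTA plasma was prepared. Values are means SE of eight.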

Compound	logD [1]	IC50 (KiSS-1 receptor [2])	further results
N#Cc1c(-c2cccc(NC(=O)CCN)c2)cc(-c2ccc(F)cc2O)nc1NC(=O)c1cccs1	2.14		Ratio (Caco-2): 49
CN(C)CC(=O)Nc1cccc(-c2cc(-c3ccccc3O)nc(NC(=O)c3cccs3)c2C#N)c1	3.07	180 nM	Ratio (Caco-2): 1
N#Cc1c(-c2cccc(CN3CCNCC3)c2)cc(-c2ccc(F)cc2O)nc1NC(=O)c1ccco1		9.7 nM	
CCN1CCN(Cc2cccc(-c3cc(-c4ccc(F)cc4O)nc(NC(=O)c4ccco4)c3C#N)c2)CC1		20 nM	
CNCCC(=O)Nc1cccc(-c2cc(-c3ccc(F)cc3O)nc(NC(=O)c3ccco3)c2C#N)c1	2.13	4.6 nM	IC50 (KiSS-1 receptor [3]): 20 nM
N#Cc1c(-c2cccc(N3CCNCC3)c2)cc(-c2ccc(F)cc2O)nc1NC(=O)c1ccco1	2.72	3.6 nM	Ratio (Caco-2): 1.2; IC50 (KiSS-1 receptor [3]): 15 nM; IC50 (KiSS-1 receptor [4]): 930 nM; Activity (Rattus norvegicus): 32%
CCN1CCN(c2cccc(-c3cc(-c4ccc(F)cc4O)nc(NC(=O)c4ccco4)c3C#N)c2)CC1	4.1	11 nM	Ratio (Caco-2): 1; IC50 (KiSS-1 receptor [3]): 47 nM
CC(CC(=O)Nc1cccc(-c2cc(-c3ccc(F)cc3O)nc(NC(=O)c3ccco3)c2C#N)c1)N(C)C (racemic)		18 nM	
CCN(C)CCC(=O)Nc1cccc(-c2cc(-c3ccc(F)cc3O)nc(NC(=O)c3ccco3)c2C#N)c1		10 nM	
CNCC(=O)Nc1cccc(-c2cc(-c3ccc(F)cc3O)nc(NC(=O)c3ccco3)c2C#N)c1	2.66	8.4 nM	IC50 (KiSS-1 receptor [3]): 26 nM
N#Cc1c(-c2cccc(N3CCCNCC3)c2)cc(-c2ccc(F)cc2O)nc1NC(=O)c1ccco1		7.3 nM	
CN1CCN(c2cccc(-c3cc(-c4ccc(F)cc4O)nc(NC(=O)c4ccco4)c3C#N)c2)CC1		15 nM	
CN1CCC[C@H]1CC(=O)Nc1cccc(-c2cc(-c3ccc(F)cc3O)nc(NC(=O)c3ccco3)c2C#N)c1		18 nM	
N#Cc1c(-c2cccc(NC(=O)CC3CCCCN3)c2)cc(-c2ccc(F)cc2O)nc1NC(=O)c1ccco1 (racemic)		14 nM	
N#Cc1c(-c2cccc(NC(=O)[C@H]3CCCN3)c2)cc(-c2ccc(F)cc2O)nc1NC(=O)c1ccco1		16 nM	
CN(C)CCC(=O)Nc1cccc(-c2cc(-c3ccc(F)cc3O)nc(NC(=O)c3ccco3)c2C#N)c1	2.95	10 nM	Ratio (Caco-2): 4.3; IC50 (KiSS-1 receptor [3]): 47 nM

More lines, main results first:

logD [1]	IC50 (KiSS-1 receptor [2])	Compound	further results
	20 nM	CN(C)CCNC(=O)c1cccc(-c2cc(-c3ccc(F)cc3O)nc(NC(=O)c3ccco3)c2C#N)c1	
	30 nM	CCN(CC)CC(=O)Nc1cccc(-c2cc(-c3ccc(F)cc3O)nc(NC(=O)c3ccco3)c2C#N)c1	
	8 nM	CCNC(CC)CC(=O)Nc1cccc(-c2cc(-c3ccc(F)cc3O)nc(NC(=O)c3ccco3)c2C#N)c1 (racemic)	
	10 nM	CCNC(C)CC(=O)Nc1cccc(-c2cc(-c3ccc(F)cc3O)nc(NC(=O)c3ccco3)c2C#N)c1 (racemic)	
	15 nM	N#Cc1c(-c2cccc(NC(=O)CN3CCCC3)c2)cc(-c2ccc(F)cc2O)nc1NC(=O)c1ccco1	
2.29	7.9 nM	N#Cc1c(-c2cccc(NC(=O)C[C@@H]3CCCN3)c2)cc(-c2ccc(F)cc2O)nc1NC(=O)c1ccco1	IC50 (KiSS-1 receptor [3]): 26 nM
3.31	12 nM	CN(C)CC(=O)Nc1cccc(-c2cc(-c3ccc(F)cc3O)nc(NC(=O)c3ccco3)c2C#N)c1	Ratio (Caco-2): 1.4; IC50 (KiSS-1 receptor [3]): 130 nM
2.13	10 nM	N#Cc1c(-c2cccc(NC(=O)C[C@H]3CCCN3)c2)cc(-c2ccc(F)cc2O)nc1NC(=O)c1ccco1	IC50 (KiSS-1 receptor [3]): 38 nM
	22 nM	CCC(CC(=O)Nc1cccc(-c2cc(-c3ccc(F)cc3O)nc(NC(=O)c3ccco3)c2C#N)c1)N(CC)CC (racemic)	
	30 nM	CN(C)CCN(C)c1cccc(-c2cc(-c3ccc(F)cc3O)nc(NC(=O)c3ccco3)c2C#N)c1	
	4.1 nM	N#Cc1c(-c2cccc(NC(=O)CN)c2)cc(-c2ccc(F)cc2O)nc1NC(=O)c1ccco1	
	25 nM	N#Cc1c(-c2cccc(CN3CCCNCC3)c2)cc(-c2ccc(F)cc2O)nc1NC(=O)c1ccco1	
	16 nM	CCN(CC)CCC(=O)Nc1cccc(-c2cc(-c3ccc(F)cc3O)nc(NC(=O)c3ccco3)c2C#N)c1	
	9.7 nM	CC(C)NC(C)CC(=O)Nc1cccc(-c2cc(-c3ccc(F)cc3O)nc(NC(=O)c3ccco3)c2C#N)c1 (racemic)	
	17 nM	CCN(CC)C(C)CC(=O)Nc1cccc(-c2cc(-c3ccc(F)cc3O)nc(NC(=O)c3ccco3)c2C#N)c1 (racemic)	
	18 nM	CN1CCN(Cc2cccc(-c3cc(-c4ccc(F)cc4O)nc(NC(=O)c4ccco4)c3C#N)c2)CC1	
